Measurements collected from several papers.
Lines come from different studies, so protocols differ.
Target: SRSF protein kinase 2 (SRPK2, Homo sapiens, UniProt P78362)

`C[C@@H](c1cccc(C#N)c1)n1cc(Cl)cc(C(N)=O)c1=N` has a remaining binding of 100% (cell-free assay, competition with immobilised ligand; 1 µM).
For `CCN(CC)CCNC(=O)c1c(C)[nH]c(/C=C2\C(=O)Nc3ccc(F)cc32)c1C`, the inhibition was 6% (enzyme activity, inhibitor; 0.3 µM).
With `CN1CCC2(CC1)NC(=O)c1c(c3ccc(Cl)c(Cl)c3n1C)C2C#N` (racemic) the ΔTm was 0.7 °C (thermal stability, DSF; 10 µM).
`CNCc1ccccc1-c1csc([C@@H](C)Nc2nc(C)nc3cc(OC)c(OC)cc23)c1` has a remaining binding of 61% (cell-free assay, competition with immobilised ligand; 1 µM).
With `CCC1(CC)NC(=O)c2c(c3ccc(Cl)c(Cl)c3n2C)C1C#N` (stereo not drawn) the ΔTm was 0.1 °C (thermal stability, DSF; 10 µM).
The inhibition of `COc1cc2ncnc(Nc3ccc(Oc4ccccc4)cc3C)c2cc1OC` is reported as 0% (enzyme activity, inhibitor; 1 µM).
For `CCN(CC)c1ccc(C2=NNC(=O)CC2C)cc1[N+](=O)[O-]` (stereo not drawn), the remaining activity was 100% (enzyme activity, inhibitor; 10 µM).
For `Cn1c2c(c3ccc(Cl)c(Cl)c31)C(C#N)C1(CCOCC1)NC2=O` (stereo not drawn), the ΔTm was 0.2 °C (thermal stability, DSF; 10 µM).
`CCCS(=O)(=O)Nc1ccc(F)c(C(=O)c2c[nH]c3ncc(-c4ccc(Cl)cc4)cc23)c1F` has an inhibition of < 10% (enzyme activity, inhibitor; 1 µM).
`CNC(=O)c1ccc(Nc2ncc(C(F)(F)F)c(NCc3nccnc3N(C)S(C)(=O)=O)n2)cc1` gave a remaining binding of 100% (cell-free assay, competition with immobilised ligand; 0.1 µM).
`CCOc1cc(-c2nncn2C)ccc1Nc1ncc2cc(C)nc(NCC(C)(C)C)c2n1` gave an inhibition of < 15% (enzyme activity, inhibitor, FRET; 1 µM).
The activity vs control of `Cc1cc(NC(=O)c2cccc3cc(-c4cccc5[nH]nc(N)c45)ccc23)ccc1F` is reported as 103% (enzyme activity, inhibitor; 0.1 µM).
`C#Cc1cccc(Nc2ncnc3cc(OCCOC)c(OCCOC)cc23)c1` has a remaining signal of 101% (cell-free assay; 0.5 µM).
`CC/C(=N\NC(=O)NCc1cccc(O)c1)c1ccc(O)c(C)c1O` has an inhibition of -2.2% (enzyme activity, inhibitor; 0.1 µM).
`Cc1sc(C(=O)NC2COC2)cc1-n1cc(NC(=O)Nc2c(F)cccc2Cl)cn1` has a remaining activity of 114% (enzyme activity, inhibitor; 10 µM).
The remaining binding of `CCOCCn1cc(C(=O)Nc2ccc(-n3nc(-c4cccnc4)cc3C(F)(F)F)cn2)ccc1=O` is reported as 100% (cell-free assay, competition with immobilised ligand; 1 µM).
`Cn1c2c(c3ccc(Cl)c(Cl)c31)C(C#N)C1(CCCC1)NC2=O` (stereo not drawn) has a ΔTm of 0 °C (thermal stability, DSF; 10 µM).
For `C[C@@H]1CCN(C(=O)CC#N)C[C@@H]1N(C)c1ncnc2[nH]ccc12`, the remaining signal was 90.7% (cell-free assay, inhibitor; 0.5 µM).
For `CO[C@@H](C)c1c(Nc2ccc([C@H](N(C)C(=O)C3CCS(=O)(=O)CC3)C(F)(F)F)cc2)cnc2cc(Cl)nn12`, the remaining binding was 100% (cell-free assay, competition with immobilised ligand; 1 µM).
With `Cc1ccc(Nc2nccc(N(C)c3ccc4c(C)n(C)nc4c3)n2)cc1S(N)(=O)=O` the inhibition was 4% (enzyme activity, inhibitor; 10 µM).
The remaining signal of `Cc1ccc(NC(=O)c2ccc(C)c(C(F)(F)F)c2)cc1C#Cc1nn(C2CCC(O)CC2)c2ncnc(N)c12` (stereo not drawn) is reported as 107% (cell-free assay; 10 µM).
